Reference: ChEMBL document CHEMBL2150980 (Eur J Med Chem, 2012)
Each block holds one compound with its values, some of them ahead of it.

Assays:
[1] = target: T1, Alpha-1B adrenergic receptor (Homo sapiens, UniProt P35368); assay: Displacement of [3H]prazosin from human cloned alpha1B adrenoceptor expressed in CHO cell membranes after 30 mins by liquid scintillation counter
T1 sequence (P35368 whole entry): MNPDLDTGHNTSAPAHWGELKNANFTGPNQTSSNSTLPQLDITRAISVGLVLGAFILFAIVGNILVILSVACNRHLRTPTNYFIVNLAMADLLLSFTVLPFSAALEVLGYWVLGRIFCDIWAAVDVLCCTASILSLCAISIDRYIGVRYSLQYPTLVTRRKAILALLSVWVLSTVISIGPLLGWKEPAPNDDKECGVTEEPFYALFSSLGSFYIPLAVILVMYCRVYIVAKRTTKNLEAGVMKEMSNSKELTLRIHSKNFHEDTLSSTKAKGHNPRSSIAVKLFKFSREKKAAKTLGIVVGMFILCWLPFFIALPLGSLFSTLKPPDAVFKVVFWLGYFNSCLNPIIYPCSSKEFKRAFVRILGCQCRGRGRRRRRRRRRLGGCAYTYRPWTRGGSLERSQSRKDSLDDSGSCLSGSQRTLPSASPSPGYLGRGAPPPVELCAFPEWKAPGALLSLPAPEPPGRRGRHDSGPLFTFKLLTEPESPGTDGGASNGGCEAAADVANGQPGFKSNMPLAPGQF

[2] = target: T2, Alpha-1A adrenergic receptor (Homo sapiens, UniProt P35348); assay: Displacement of [3H]prazosin from human cloned alpha1A adrenoceptor expressed in CHO cell membranes after 30 mins by liquid scintillation counter
T2 sequence (P35348 whole entry): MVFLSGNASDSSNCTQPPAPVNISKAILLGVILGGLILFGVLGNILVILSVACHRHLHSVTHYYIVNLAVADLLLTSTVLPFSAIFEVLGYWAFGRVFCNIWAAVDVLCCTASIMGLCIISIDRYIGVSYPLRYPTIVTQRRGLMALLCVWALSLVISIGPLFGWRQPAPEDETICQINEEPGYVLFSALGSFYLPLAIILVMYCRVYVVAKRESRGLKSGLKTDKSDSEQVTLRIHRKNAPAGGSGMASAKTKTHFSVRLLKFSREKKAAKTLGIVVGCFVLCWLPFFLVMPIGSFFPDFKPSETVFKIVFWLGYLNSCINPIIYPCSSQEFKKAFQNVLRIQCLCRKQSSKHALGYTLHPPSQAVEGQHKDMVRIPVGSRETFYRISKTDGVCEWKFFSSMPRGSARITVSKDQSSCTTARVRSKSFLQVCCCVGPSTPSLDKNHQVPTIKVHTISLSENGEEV
Procedure, shortened: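 Membranes incubated 30 min at 25 °C with 0.5 nM [3H]-prazosin ± compound (0.3–1000 nM) in 50 mM buffer, pH 7.7, containing pargyline and 0.1% ascorbic acid. Unlabelled prazosin defined nonspecific binding. GF/B filtration, scintillation counting.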

[3] = target: T3, 5-hydroxytryptamine receptor 1A (Rattus norvegicus, UniProt P19327); assay: Displacement of [3H]-8-OH-DPAT from 5-HT1A receptor in rat hippocampal membranes after 30 mins by liquid scintillation counting; assay type: cell membranes, Hippocampus, Membrane
T3 sequence (P19327 whole entry): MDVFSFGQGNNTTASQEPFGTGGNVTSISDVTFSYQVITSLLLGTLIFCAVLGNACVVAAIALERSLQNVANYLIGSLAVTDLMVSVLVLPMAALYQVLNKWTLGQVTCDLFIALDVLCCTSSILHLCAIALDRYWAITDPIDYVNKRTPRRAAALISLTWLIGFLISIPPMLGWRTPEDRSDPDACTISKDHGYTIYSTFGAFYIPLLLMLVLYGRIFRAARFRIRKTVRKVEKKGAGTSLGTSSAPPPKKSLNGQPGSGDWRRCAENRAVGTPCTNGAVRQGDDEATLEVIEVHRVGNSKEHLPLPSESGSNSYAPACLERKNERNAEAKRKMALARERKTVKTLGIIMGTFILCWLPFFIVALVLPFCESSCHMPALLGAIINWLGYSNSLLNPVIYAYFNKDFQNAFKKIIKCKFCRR
Procedure, shortened: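 Crude rat hippocampal membranes in Tris-HCl 50 mM, pH 7.7, with pargyline and 4 mM CaCl2. […] Stopped by GF/B filtration, then scintillation counting. Ki from IC50 via Cheng–Prusoff; ≥3 experiments in triplicate.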

[4] = target: T4, Alpha-1A adrenergic receptor (Rattus norvegicus, UniProt P43140); assay: Antagonist activity at alpha1A adrenoceptor in Sprague-Dawley rat prostatic vas deferens assessed as inhibition of noradrenaline-induced contractions after 30 mins; assay type: functional, tissue-based; conditions: read-out: pA2 (converted)
T4 sequence (P43140 whole entry): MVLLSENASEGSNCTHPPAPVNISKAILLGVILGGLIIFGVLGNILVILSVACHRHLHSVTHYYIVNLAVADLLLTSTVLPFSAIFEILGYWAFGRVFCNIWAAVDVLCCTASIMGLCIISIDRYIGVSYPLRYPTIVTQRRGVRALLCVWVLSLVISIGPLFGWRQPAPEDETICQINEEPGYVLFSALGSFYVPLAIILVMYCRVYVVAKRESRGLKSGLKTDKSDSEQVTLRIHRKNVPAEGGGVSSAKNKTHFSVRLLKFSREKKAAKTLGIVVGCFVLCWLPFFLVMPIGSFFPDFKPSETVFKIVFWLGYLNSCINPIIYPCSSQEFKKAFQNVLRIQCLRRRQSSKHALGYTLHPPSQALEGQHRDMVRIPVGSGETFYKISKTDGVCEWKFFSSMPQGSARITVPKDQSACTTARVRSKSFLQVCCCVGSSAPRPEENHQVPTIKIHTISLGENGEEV

[5] = target: T5, Alpha-1B adrenergic receptor (Rattus norvegicus, UniProt P15823); assay: Antagonist activity at alpha1B adrenoceptor in Sprague-Dawley rat spleen assessed as inhibition of phenylephrine-induced contractions after 30 mins; assay type: functional, tissue-based; conditions: read-out: pA2 (converted)
T5 sequence (P15823 whole entry): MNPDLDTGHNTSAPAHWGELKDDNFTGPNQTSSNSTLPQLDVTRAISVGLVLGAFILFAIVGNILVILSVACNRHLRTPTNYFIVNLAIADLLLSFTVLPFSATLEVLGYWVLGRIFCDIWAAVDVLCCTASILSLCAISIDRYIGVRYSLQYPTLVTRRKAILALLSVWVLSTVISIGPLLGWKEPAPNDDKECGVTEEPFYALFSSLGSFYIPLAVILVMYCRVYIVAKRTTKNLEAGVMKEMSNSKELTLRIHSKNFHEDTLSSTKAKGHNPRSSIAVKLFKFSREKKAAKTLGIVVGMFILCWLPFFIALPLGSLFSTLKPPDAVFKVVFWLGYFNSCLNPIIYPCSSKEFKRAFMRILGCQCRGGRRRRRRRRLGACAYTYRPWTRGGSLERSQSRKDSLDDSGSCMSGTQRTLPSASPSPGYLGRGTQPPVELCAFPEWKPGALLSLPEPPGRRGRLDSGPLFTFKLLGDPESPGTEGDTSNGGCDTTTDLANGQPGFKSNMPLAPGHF

Ki [1]: 30.9 nM | Ki [2]: 2.19 nM | Ki [3]: 1 nM | Kb [4]: 166 nM | Kb [5]: 15.8 nM
SMILES: COc1cccc(OC)c1OCCNC[C@H]1COc2cccc(O)c2O1.Cl

Ki [1]: 2.19 nM | Ki [2]: 0.891 nM | Ki [3]: 1.7 nM | Kb [4]: 0.275 nM | Kb [5]: 8.91 nM
SMILES: COc1cccc(OC)c1OCCNC[C@H]1COc2cccc(Cl)c2O1.Cl

The next lines start with the compound.

SMILES: COc1cccc(OC)c1OCCNC[C@H]1COc2cccc(F)c2O1.Cl
Ki [1]: 2.4 nM | Ki [2]: 0.646 nM | Ki [3]: 1.41 nM | Kb [4]: 28.8 nM | Kb [5]: 2.75 nM

SMILES: COc1cccc(OC)c1OCCNC[C@H]1COc2cccc(OC)c2O1.Cl
Ki [1]: 2.75 nM | Ki [2]: 0.912 nM | Ki [3]: 0.851 nM | Kb [4]: 1.7 nM | Kb [5]: 0.263 nM

SMILES: COc1cccc(OC)c1OCCNC[C@H]1COc2c(OC)cccc2O1.Cl
Ki [1]: 447 nM | Ki [2]: 24 nM | Ki [3]: 28.8 nM | Kb [4]: 53.7 nM | Kb [5]: 16.6 nM
